Experiments:
[1] = target: T1, Low molecular weight protein-tyrosine phosphatase A (Mycobacterium tuberculosis, UniProt P9WIA1); assay: Inhibition of Mycobacterium tuberculosis recombinant protein tyrosine phosphatase A by Lineweaver-Burke plot analysis
T1 sequence (P9WIA1 whole entry): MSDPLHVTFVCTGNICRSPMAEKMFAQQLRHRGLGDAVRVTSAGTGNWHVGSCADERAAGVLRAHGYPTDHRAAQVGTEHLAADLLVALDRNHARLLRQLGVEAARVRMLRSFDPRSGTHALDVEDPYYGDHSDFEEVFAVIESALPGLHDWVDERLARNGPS
Procedure, shortened: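 Recombinant wild-type MPtpA (purified, purity by SDS-PAGE, concentration from A280) held at 1 µM. Phosphatase activity measured at 25 °C in 0.1 M Tris, 0.15 M NaCl, 1 mM EDTA, pH 7.5, with pNPP substrate. p-Nitrophenol release read at 405 nm. Inhibitors added from methanol, final methanol ≤3% v/v. Inhibitor typically 10–50 µM, substrate 100–300 µM. Triplicate assays. Mode of inhibition from double-reciprocal plots. Ki taken from a plot of Km/Vmax versus [I].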

[2] = target: T2, Low molecular weight protein-tyrosine phosphatase A (Mycobacterium tuberculosis) (UniProt P9WIA1); assay: Binding affinity to Mycobacterium tuberculosis recombinant protein tyrosine phosphatase A by circular dichroism spectral analysis
T2 sequence (whole entry): T1 sequence (P9WIA1 whole entry)
Procedure, shortened: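 Far-UV CD of recombinant MPtpA at 25 °C in Tris buffer, 10 mm quartz cell. Spectra taken over 195–240 nm at 50 nm/min with 4 s response. Buffer blank containing the ligand subtracted. Protein:peptide ratio titrated from 2:1 up to 1:6. Changes followed at the α-helix minima, 208 and 222 nm, and a binding constant was derived from the titration.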

[3] = target: T2, Low molecular weight protein-tyrosine phosphatase A (Mycobacterium tuberculosis); assay: Binding affinity to Mycobacterium tuberculosis recombinant protein tyrosine phosphatase A by fluorescence quenching assay
Procedure, shortened: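 Intrinsic tryptophan fluorescence of MPtpA, held at 2 µM, recorded at 20 °C in a 10 mm quartz cuvette. Emission maximum at 340 nm followed during titration with the peptide, up to a 1:10 protein:peptide ratio. Data fitted to Stern–Volmer (F0/F = 1 + Ksv[Q]) and Scatchard plots to give quenching and binding constants.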

SMILES | Ki [1] [µM] | Kb [2] | Kb [3]
C[C@@H]1NC(=O)[C@H](C)NC(=O)[C@H](C)NC(=O)[C@@H]([C@@H](Nc2ccccc2)c2ccccc2)CNC1=O | 199 | 3.3 ×10⁴ /M | 3.27 ×10⁴ /M
O=C1CNC(=O)CNC(=O)[C@@H]([C@@H](Nc2ccccc2)c2ccco2)CN1 | 215 | 2.95 ×10⁴ /M | 2.99 ×10⁴ /M
O=C1CNC(=O)[C@@H]([C@@H](Nc2ccccc2)c2ccccc2)CN1 | 140 | 3.6 ×10⁴ /M | 3.41 ×10⁴ /M
O=C1CNC(=O)[C@H](Cc2ccc(O)cc2)NC(=O)[C@@H]([C@@H](Nc2ccccc2)c2ccccc2)CN1 | 8 | 1.2 ×10⁵ /M | 1.5 ×10⁵ /M
C[C@@H]1NC(=O)[C@H](C)NC(=O)[C@@H]([C@@H](Nc2ccccc2)c2ccccc2)CNC1=O | 220 | 1.1 ×10⁴ /M | 1 ×10⁴ /M
O=C1CC[C@H](C(=O)O)NC(=O)[C@@H]([C@@H](Nc2ccccc2)c2ccccc2)CN1 | 36.3 | 8.5 ×10⁴ /M | 8.89 ×10⁴ /M
O=C1CNC(=O)CNC(=O)[C@@H]([C@@H](Nc2ccccc2)c2ccccc2)CN1 | 85.5 | 4.7 ×10⁴ /M | 4.87 ×10⁴ /M
